Activity calls are given as the source filed them. No cut-off for these calls is given here.
Experiments:
Aorta [1] = test: Vasorelaxation activity in Wistar rat thoracic aortic ring assessed as inhibition of KCl-induced contraction at 100 uM relative to KCl; type: functional
Method in brief: (§1)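 Endothelium-denuded rat aortic rings recorded isometrically, equilibrated 60 min. Denudation checked with ACh (10 µM) on KCl (20 mM) tone; rings relaxing ≥10% discarded. Rings contracted with 20 mM KCl, then given 3-fold cumulative concentrations from 10 nM to 100 µM.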

Rattus norvegicus [2] = test: Cardioprotective activity in Langendorff perfused Wistar rat assessed as rate pressure product at 40 mg/kg, ip recorded after 30 mins of ischemia followed by 120 mins of reperfusion in presence of 5-hydroxydecanoic acid; type: functional, organism-based; set-up: dose 40 mg/kg
Method in brief: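 In this series the mito-KATP blocker 5-hydroxydecanoic acid (10 mg/kg, in water) was given 20 min before the ip compound (40 mg/kg). The Langendorff protocol was then run: 30 min global ischemia, 120 min reperfusion. RPP at 120 min expressed as % of preischemic value.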

Rattus norvegicus [3] = test: Cardioprotective activity in Langendorff perfused Wistar rat assessed as rate pressure product at 40 mg/kg, ip recorded after 30 mins of global ischemia followed by 120 mins of reperfusion; type: functional; settings: route intraperitoneal
Method in brief: (§2)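 Adult male Wistar rats (260-350 g) given the compound ip in DMSO (40 mg/kg; cromakalim 1 mg/kg), then after 2 h anaesthetised with pentobarbital (100 mg/kg ip) and heparinized (100 UI ip). Hearts on Langendorff apparatus with an LV balloon (end-diastolic 5-10 mmHg). 30 min equilibration, 30 min global no-flow ischemia, 120 min reperfusion. RPP at 120 min expressed as % of preischemic RPP.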

Rattus norvegicus [4] = test: Antiischemic activity in Langendorff perfused Wistar rat assessed as ratio of ischemic area to total area at 40 mg/kg, ip; type: functional; settings: route intraperitoneal
Aorta [5] = test: Vasorelaxation activity in Wistar rat thoracic aortic ring assessed as inhibition of KCl-induced contraction; type: functional, tissue-based; method in brief: as §1
Rattus norvegicus [6] = test: Cardioprotective activity in Langendorff perfused Wistar rat assessed as rate pressure product at 1 mg/kg, ip recorded after 30 mins of global ischemia followed by 120 mins of reperfusion; type: functional; settings: route intraperitoneal; method in brief: as §2
Rattus norvegicus [7] = test: Hypotensive activity in normotensive Wistar rat assessed as systolic blood pressure at 1 mg/kg, ip after 90 mins; type: functional, organism-based; set-up: dose 1 mg/kg; settings: Artery
Method in brief: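 Male 10-week-old normotensive Wistar rats (250 g), heparinized (100 UI ip) and anaesthetised with pentobarbital (60 mg/kg). Tail warmed 20 min under IR lamp, basal systolic pressure taken by tail-cuff. Cromakalim given ip at 1 mg/kg, groups of five. Systolic pressure recorded every 30 min for 90 min, as % of basal.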

| Compound | Emax at 100 µM (Aorta [1]) [%] | Activity (Rattus norvegicus [2]) | Activity (Rattus norvegicus [3]) [%] | Ratio (Rattus norvegicus [4]) [%] | IC50 (Aorta [5]) [µM] | Activity (Rattus norvegicus [6]) [%] | Activity (Rattus norvegicus [7]) |
| --- | --- | --- | --- | --- | --- | --- | --- |
| CC(=O)Nc1ccc(CN2CCOC3(C2)CC(C)(C)Oc2ccccc23)cc1 (racemic) | 76.6 | – | – | – | – | – | – |
| CC(=O)Nc1ccc(CN2CC3(CC(C)(C)Oc4ccc(Br)cc43)OCC2=O)cc1 (racemic) | 69.7 | – | – | – | – | – | – |
| CC1(C)CC2(CN(Cc3ccc(NS(C)(=O)=O)cc3)C(=O)CO2)c2cc(Br)ccc2O1 (racemic) | 86.8 | inactive | – | – | – | – | – |
| CC(=O)Nc1ccc(CN2CC3(CC(C)(C)Oc4ccccc43)OCC2=O)cc1 (racemic) | 56.5 | inactive | – | – | – | – | – |
| CC(=O)Nc1ccc(CN2CCOC3(C2)CC(C)(C)Oc2ccc(Br)cc23)cc1 (racemic) | 99.8 | – | – | – | – | – | – |
| CC1(C)CC2(CN(Cc3ccc(NS(C)(=O)=O)cc3)CCO2)c2cc(Br)ccc2O1 (racemic) | 98.1 | inactive | – | – | – | – | – |
| COc1ccccc1CN1CC2(CC(C)(C)Oc3ccccc32)OCC1=O (racemic) | – | – | 36 | 25 | – | – | – |
| CC1(C)CC2(CN(Cc3ccccc3)C(=O)CO2)c2cc(Br)ccc2O1 (racemic) | 65.8 | – | 37 | 43 | 14.5 | – | – |
| COc1cccc(CN2CCOC3(C2)CC(C)(C)Oc2ccc(Br)cc23)c1 (racemic) | – | – | 42 | 29 | – | – | – |
| CC1(C)CC2(CN(Cc3ccccc3)CCO2)c2cc(Br)ccc2O1 (racemic) | – | – | 42 | 31 | – | – | – |
| CC1(C)CC2(CN(Cc3ccc(N)cc3)C(=O)CO2)c2cc(Br)ccc2O1 (racemic) | – | – | 52 | 22 | – | – | – |
| Cc1ccc(CN2CC3(CC(C)(C)Oc4ccc(Br)cc43)OCC2=O)cc1 (racemic) | – | – | 38 | 22 | – | – | – |
| CC1(C)CC2(CN(Cc3ccc(C(F)(F)F)cc3)C(=O)CO2)c2cc(Br)ccc2O1 (racemic) | – | – | 47 | 42 | – | – | – |
| COc1ccc(CN2CCOC3(C2)CC(C)(C)Oc2ccc(Br)cc23)cc1 (racemic) | 61.6 | – | 60 | 10 | 34.7 | – | – |
| CC1(C)CC2(CN(Cc3ccc(Br)cc3)C(=O)CO2)c2ccccc2O1 (racemic) | 89.2 | – | 80 | 23 | 4.9 | – | – |
| COc1ccc(CN2CC3(CC(C)(C)Oc4ccc(Br)cc43)OCC2=O)cc1 (racemic) | 91.8 | – | 76 | 16 | 3.02 | – | – |
| COc1ccccc1CN1CC2(CC(C)(C)Oc3ccc(Br)cc32)OCC1=O (racemic) | – | – | 42 | 28 | – | – | – |
| CC1(C)CC2(CN(Cc3ccc(C(F)(F)F)cc3)CCO2)c2cc(Br)ccc2O1 (racemic) | 57.8 | – | 84 | 5 | 17.8 | – | – |
| CC1(C)CC2(CN(Cc3ccc(Br)cc3)CCO2)c2cc(Br)ccc2O1 (racemic) | – | – | 53 | 16 | – | – | – |
| CC1(C)CC2(CN(Cc3ccc(Br)cc3)CCO2)c2ccccc2O1 (racemic) | – | – | 43 | 35 | – | – | – |
| COc1ccccc1CN1CCOC2(C1)CC(C)(C)Oc1ccccc12 (racemic) | – | – | 65 | 34 | – | – | – |

| Compound | Emax at 100 µM (Aorta [1]) [%] | Activity (Rattus norvegicus [2]) | Activity (Rattus norvegicus [3]) [%] | Ratio (Rattus norvegicus [4]) [%] | IC50 (Aorta [5]) [µM] | Activity (Rattus norvegicus [6]) [%] | Activity (Rattus norvegicus [7]) |
| --- | --- | --- | --- | --- | --- | --- | --- |
| CC1(C)CC2(CN(Cc3ccc(NS(C)(=O)=O)cc3)CCO2)c2ccccc2O1 (racemic) | 80.6 | – | 23 | 35 | 15.5 | – | – |
| CC1(C)CC2(CN(Cc3ccc(N)cc3)C(=O)CO2)c2ccccc2O1 (racemic) | 12.5 | – | 53 | 19 | – | – | – |
| CC1(C)CC2(CN(Cc3ccc(NS(C)(=O)=O)cc3)C(=O)CO2)c2ccccc2O1 (racemic) | 98 | – | 70 | 23 | 2.95 | – | – |
| CC1(C)CC2(CN(Cc3ccccc3)CCO2)c2ccccc2O1 (racemic) | 85.9 | inactive | 77 | 18 | 6.76 | – | – |
| COc1cccc(CN2CC3(CC(C)(C)Oc4ccccc43)OCC2=O)c1 (racemic) | – | – | 29 | 41 | – | – | – |
| Cc1ccc(CN2CCOC3(C2)CC(C)(C)Oc2ccc(Br)cc23)cc1 (racemic) | – | – | 57 | 29 | – | – | – |
| COc1ccc(CN2CC3(CC(C)(C)Oc4ccccc43)OCC2=O)cc1 (racemic) | – | – | 27 | 29 | – | – | – |
| CC1(C)CC2(CN(Cc3ccc(N)cc3)CCO2)c2cc(Br)ccc2O1 (racemic) | – | – | 30 | 39 | – | – | – |
| CC1(C)CC2(CN(Cc3ccc(Br)cc3)C(=O)CO2)c2cc(Br)ccc2O1 (racemic) | – | – | 23 | 47 | – | – | – |
| COc1cccc(CN2CCOC3(C2)CC(C)(C)Oc2ccccc23)c1 (racemic) | – | – | 38 | 17 | – | – | – |
| CC1(C)CC2(CN(Cc3ccc(C(F)(F)F)cc3)C(=O)CO2)c2ccccc2O1 (racemic) | 101 | – | 2 | 53 | 7.08 | – | – |
| COc1ccccc1CN1CCOC2(C1)CC(C)(C)Oc1ccc(Br)cc12 (racemic) | – | – | 59 | 30 | – | – | – |
| Cc1ccc(CN2CC3(CC(C)(C)Oc4ccccc43)OCC2=O)cc1 (racemic) | – | – | 44 | 23 | – | – | – |
| COc1cccc(CN2CC3(CC(C)(C)Oc4ccc(Br)cc43)OCC2=O)c1 (racemic) | – | – | 27 | 29 | – | – | – |
| Cc1ccc(CN2CCOC3(C2)CC(C)(C)Oc2ccccc23)cc1 (racemic) | – | – | 35 | 47 | – | – | – |
| CC1(C)CC2(CN(Cc3ccc(N)cc3)CCO2)c2ccccc2O1 (racemic) | 52.3 | – | 58 | 25 | 28.2 | – | – |
| CC1(C)CC2(CN(Cc3ccccc3)C(=O)CO2)c2ccccc2O1 (racemic) | 55.3 | – | 35 | 33 | 28.2 | – | – |
| CC1(C)CC2(CN(Cc3ccc(C(F)(F)F)cc3)CCO2)c2ccccc2O1 (racemic) | 59.9 | – | 34 | 31 | 22.9 | – | – |
| COc1ccc(CN2CCOC3(C2)CC(C)(C)Oc2ccccc23)cc1 (racemic) | – | – | 61 | 26 | – | – | – |
| CC1(C)Oc2ccc(C#N)cc2C(N2CCCC2=O)C1O (stereo not drawn) [CROMAKALIM] | – | inactive | – | – | – | 94 | Active |
| CC1=Nc2ccc(Cl)cc2S(=O)(=O)N1 [DIAZOXIDE] | – | inactive | – | 28 | – | – | – |

Source: ChEMBL document CHEMBL1142537, “Spirocyclic benzopyran-based derivatives as new anti-ischemic activators of mitochondrial ATP-sensitive potassium channel” (J Med Chem, 2008)
